Reference: ChEMBL document CHEMBL2311513, “Fragment growing and linking lead to novel nanomolar lactate dehydrogenase inhibitors” (J Med Chem, 2013)
pIC50, pKd: −log10 of the molar value. The source made the active and inactive calls. The calls are words filed in the database; no cut-off is given here.

Experiments:
[1] = molecular target: T1, L-lactate dehydrogenase A chain (Homo sapiens, UniProt P00338); assay: Binding affinity to human LDH-A by surface plasmon resonance analysis
Procedure, shortened: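 Human LDH-A amine-coupled to a CM5 chip (~13000 RU), carbonic anhydrase II as reference surface. Running buffer 10 mM HEPES, 150 mM NaCl, 3% DMSO. Compounds injected as 2-fold dilution series, top 1 mM, at 20 °C. Equilibrium and kinetic responses fitted to a 1:1 binding model to give Kd.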

[2] = molecular target: T1, L-lactate dehydrogenase A chain; assay: Inhibition of LDH-A (unknown origin) by enzyme assay
[3] = molecular target: T1, L-lactate dehydrogenase A chain; assay: Inhibition of LDH-A in human Ramos cells assessed as cellular lactate level at 200 uM after 4 hrs; format: cell-based
Procedure, shortened: (§1)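 Supernatant sampled after 1 and 4 h. Extracellular lactate measured by a two-step lactate assay, both times within the linear range. Lactate expressed relative to vehicle, from a representative experiment.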

[4] = molecular target: T1, L-lactate dehydrogenase A chain; assay: Inhibition of LDH-A in human Ramos cells assessed as cellular lactate level at 200 uM after 1 hr; format: cell-based; procedure, shortened: as §1
[5] = molecular target: T1, L-lactate dehydrogenase A chain; assay: Inhibition of LDH-A (unknown origin) up to 1 mM in presence of 0.1% Triton
[6] = molecular target: T1, L-lactate dehydrogenase A chain; assay: Inhibition of LDH-A (unknown origin) in presence of 0.1% Triton
[7] = molecular target: T1, L-lactate dehydrogenase A chain; assay: Inhibition of LDH-A (unknown origin) in absence of 0.1% Triton

Row | Structure (SMILES) | pKd [1] | pIC50 [2] | other results
1 | COc1ccc(Cl)cc1NC(=O)CSc1ccc(C(=O)O)cn1 | 3.86 | 3.11 | –
2 | Nc1cc(F)cc(-c2ccc(C(=O)O)cn2)c1 | – | 2.89 | –
3 | O=C(O)COc1cc(F)cc(-c2ccc(C(=O)O)cn2)c1 | 2.89 | 2.66 | –
4 | O=C(CCCCN1C(=O)/C(=C/c2ccc(O)c(O)c2)SC1=S)NCc1ccc(Cl)c(Cl)c1 | – | – | inhibition [5]: inactive
5 | O=C(O)CN1C(=O)/C(=C/c2ccc(O)c(O)c2)SC1=S | – | – | inhibition [5]: inactive
6 | COc1cc(OCC(O)CO)c(Cl)cc1NC(=O)CSc1ccc(C(=O)O)cn1 (stereo unspecified) | 3.44 | 3.47 | –
7 | O=C(O)c1ccc(-c2ccccc2)nc1 | 2.64 | < 2.70 | –
8 | COC(=O)c1ccc(SCC(=O)Nc2cc(Cl)c(OC[C@@H](O)[C@@H](O)[C@H](O)[C@H](O)CNc3cc(F)cc(-c4ccc(C(=O)OC)cn4)c3)cc2OC)nc1 | – | < 2.00 | inhibition [3]: inactive; inhibition [4]: inactive

Second part, led by results:

Row | pKd [1] | pIC50 [2] | Structure (SMILES) | other results
9 | 4.92 | 4.82 | COc1cc(OC[C@H](O)[C@H](O)[C@@H](O)[C@@H](O)COc2cc(F)cc(-c3ccc(C(=O)O)cn3)c2)c(Cl)cc1NC(=O)CSc1ccc(C(=O)O)cn1 | –
10 | 6.65 | 5.62 | COc1cc(OC[C@@H](O)[C@@H](O)[C@H](O)[C@H](O)CNc2cc(F)cc(-c3ccc(C(=O)O)cn3)c2)c(Cl)cc1NC(=O)CSc1ccccn1 | lactate level (% of vehicle) [3]: 61%; lactate level (% of vehicle) [4]: 21%
11 | 6.76 | 5.62 | COc1cc(OCCCNC(=O)COc2cc(F)cc(-c3ccc(C(=O)O)cn3)c2)c(Cl)cc1NC(=O)CSc1ccc(C(=O)O)cn1 | –
12 | 6.07 | 4.23 | COc1cc(OCCCOCCCOc2cc(F)cc(-c3ccc(C(=O)O)cn3)c2)c(Cl)cc1NC(=O)CSc1ccc(C(=O)O)cn1 | –
13 | 7.72 | 6.92 | COc1cc(OC[C@@H](O)[C@@H](O)[C@H](O)[C@H](O)CNc2cc(F)cc(-c3ccc(C(=O)O)cn3)c2)c(Cl)cc1NC(=O)CSc1ccc(C(=O)O)cn1 | lactate level (% of vehicle) [3]: 68%; lactate level (% of vehicle) [4]: 56%
14 | 5.53 | 4.89 | COc1cc(OC[C@@H](O)[C@@H](O)[C@H](O)[C@H](O)CNc2cc(F)cc(-c3ccccn3)c2)c(Cl)cc1NC(=O)CSc1ccc(C(=O)O)cn1 | lactate level (% of vehicle) [3]: 35%; lactate level (% of vehicle) [4]: 17%
15 | 7.17 | 6.36 | COc1cc(OC[C@@H](O)[C@@H](O)[C@H](O)[C@H](O)COc2cc(F)cc(-c3ccc(C(=O)O)cn3)c2)c(Cl)cc1NC(=O)CSc1ccc(C(=O)O)cn1 | pIC50 [6]: 6.49; pIC50 [7]: 6.66
